Each block holds one compound with its values, some of them ahead of it. Active and inactive are the calls of the source. The rule behind the calls is not given here.
What was measured:
[1] = Ratio of AUC in Sprague-Dawley rat at 25 mg/kg, po to IC50 for TXB2 production in Sprague-Dawley rat whole blood; type: functional
[2] = system: Rattus norvegicus; test: Inhibition of PGE2 production in carrageenan-stimulated rat air pouch model at 5 mg/kg, po after 6 hrs; type: functional
In short: (§1)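 Carrageenan was injected into a preformed air pouch 2 h after oral drug. Pouch contents were removed 6 h later and PGE2 was quantified.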

[3] = system: Rattus norvegicus; test: Inhibition of PGE2 production in carrageenan-stimulated orally dosed rat air pouch model after 6 hrs; type: functional; conditions: po; in short: as §1
[4] = system: Rattus norvegicus; test: Inhibition of carrageenan-induced paw edema in po dosed Sprague-Dawley rat administered 2 hrs before carrageenan challenge; type: functional
[5] = Inhibition of cytosolic phospholipase A2alpha by GLU micelle assay
In short: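 Micellar assay with 7-hydroxycoumarinyl-γ-linolenate (GLU) substrate, presenting inhibitor and substrate to the enzyme in high-lipid micelles. Each run gives the mean of duplicate assays, and values come from at least two runs.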

[6] = system: Blood; test: Inhibition of TXB2 production in Sprague-Dawley rat whole blood; type: functional, tissue-based
In short: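 Rat whole blood stimulated with calcium ionophore A23187 at 5 µM, with thromboxane B2 measured. Each run gives the mean of triplicate assays, and values come from at least two runs.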

[7] = Plasma concentration in collagen-induced arthritis mouse model at 100 mg/kg, po twice daily after 1.5 hrs; type: ADME, organism-based; design: dose 100 mg/kg, route oral
[8] = system: Mus musculus; test: Plasma concentration in collagen-induced arthritis mouse model at 100 mg/kg, po twice daily after 12 to 14 hrs; type: ADME, organism-based; design: dose 100 mg/kg, route oral; conditions: in vivo
[9] = system: Rattus norvegicus; test: Reduction in synovitis damage in Freund's adjuvant-induced arthritis Lewis rat model at 25 mg/kg, po for 11 days; type: functional, organism-based; design: dose 25 mg/kg
In short: (§2)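 Arthritis was induced in Lewis rats by intradermal complete Freund's adjuvant at the base of the tail. Oral treatment began on day 8, when mean clinical joint scores were 12, and continued for 11 days. Tarsal joints were taken at necropsy and lesions were scored histologically in blinded fashion.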

[10] = system: Rattus norvegicus; test: Reduction in synovitis damage in Freund's adjuvant-induced arthritis Lewis rat model at 5 mg/kg, po for 11 days; type: functional, organism-based; design: dose 5 mg/kg; in short: as §2
[11] = system: Rattus norvegicus; test: Reduction in cartilage damage in Freund's adjuvant-induced arthritis Lewis rat model at 50 mg/kg, po for 11 days; type: functional, organism-based; design: dose 50 mg/kg; in short: as §2
[12] = system: Rattus norvegicus; test: Reduction in cartilage damage in Freund's adjuvant-induced arthritis Lewis rat model at 25 mg/kg, po for 11 days; type: functional, organism-based; design: dose 25 mg/kg; in short: as §2
[13] = system: Rattus norvegicus; test: Reduction in cartilage damage in Freund's adjuvant-induced arthritis Lewis rat model at 5 mg/kg, po for 11 days; type: functional, organism-based; design: dose 5 mg/kg; in short: as §2
[14] = system: Ovis aries; test: Effect on late asthmatic response in Ascaris Suum antigen-induced reversible airway bronchoconstriction sheep model assessed as reduction in lung resistance at 10 mg/kg, po bid administered 2 hrs before antigen challenge measured 5 to 8 hrs after challenge; type: functional; design: scale not given: the % may be the effect or the level left
[15] = system: Rattus norvegicus; test: Reduction in synovitis damage in Freund's adjuvant-induced arthritis Lewis rat model at 50 mg/kg, po for 11 days; type: functional, organism-based; design: dose 50 mg/kg; in short: as §2
[16] = Plasma concentration in adjuvant-induced arthritis Lewis rat model at 25 mg/kg, po after 4 hrs; type: ADME, organism-based; design: dose 25 mg/kg, route oral
[17] = Inhibition of cytosolic phospholipase A2alpha at 0.020 uM
In short: (§3)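 Isolated enzyme activity on PAPC (1-palmitoyl-2-arachidonoyl-sn-glycero-3-phosphocholine) liposome substrate.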

[18] = biological target: T1, Cytosolic phospholipase A2 beta (Homo sapiens) (UniProt P0C869); test: Inhibition of cytosolic phospholipase A2beta at 0.5 uM; in short: as §3
T1 sequence (whole entry): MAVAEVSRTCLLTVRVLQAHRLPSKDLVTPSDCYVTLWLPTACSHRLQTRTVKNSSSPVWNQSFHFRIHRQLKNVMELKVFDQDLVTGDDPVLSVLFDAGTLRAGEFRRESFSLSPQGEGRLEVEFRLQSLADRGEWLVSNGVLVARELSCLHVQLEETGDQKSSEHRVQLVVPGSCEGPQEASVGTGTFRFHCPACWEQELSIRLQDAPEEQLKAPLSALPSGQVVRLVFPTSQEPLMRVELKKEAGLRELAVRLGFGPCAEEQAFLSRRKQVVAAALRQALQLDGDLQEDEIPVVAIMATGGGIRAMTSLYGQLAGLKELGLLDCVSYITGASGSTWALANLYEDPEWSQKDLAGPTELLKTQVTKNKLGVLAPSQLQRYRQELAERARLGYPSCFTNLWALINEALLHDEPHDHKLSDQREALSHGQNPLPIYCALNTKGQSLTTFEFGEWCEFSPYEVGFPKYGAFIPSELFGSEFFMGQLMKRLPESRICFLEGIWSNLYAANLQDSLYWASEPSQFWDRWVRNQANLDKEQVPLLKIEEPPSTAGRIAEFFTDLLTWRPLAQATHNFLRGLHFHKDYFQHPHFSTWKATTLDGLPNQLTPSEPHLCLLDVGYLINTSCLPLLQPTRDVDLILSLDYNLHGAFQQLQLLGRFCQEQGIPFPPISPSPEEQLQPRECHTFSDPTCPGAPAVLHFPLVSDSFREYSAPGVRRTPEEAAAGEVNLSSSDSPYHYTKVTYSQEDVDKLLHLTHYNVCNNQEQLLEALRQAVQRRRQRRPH

[19] = biological target: T2, Cytosolic phospholipase A2 gamma (Homo sapiens) (UniProt Q9UP65); test: Inhibition of cytosolic phospholipase A2gamma at 0.5 uM; in short: as §3
T2 sequence (whole entry): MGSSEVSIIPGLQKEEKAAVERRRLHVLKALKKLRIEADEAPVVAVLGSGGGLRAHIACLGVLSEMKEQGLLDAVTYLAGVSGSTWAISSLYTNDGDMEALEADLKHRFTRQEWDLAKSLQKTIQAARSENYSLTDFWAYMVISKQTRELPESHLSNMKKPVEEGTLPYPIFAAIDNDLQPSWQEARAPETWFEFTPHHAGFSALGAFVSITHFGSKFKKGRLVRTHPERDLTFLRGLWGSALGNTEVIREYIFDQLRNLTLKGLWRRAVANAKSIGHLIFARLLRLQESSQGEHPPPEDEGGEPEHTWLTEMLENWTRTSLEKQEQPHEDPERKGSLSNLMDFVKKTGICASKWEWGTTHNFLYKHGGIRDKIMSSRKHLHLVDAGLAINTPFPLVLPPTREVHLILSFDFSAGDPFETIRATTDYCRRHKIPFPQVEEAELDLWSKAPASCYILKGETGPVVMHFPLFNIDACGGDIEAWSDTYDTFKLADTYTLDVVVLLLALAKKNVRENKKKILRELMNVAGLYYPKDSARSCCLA

[20] = Inhibition of cytosolic phospholipase A2alpha
[21] = Inhibition of secreted phospholipase A2 at 0.5 uM
In short: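 Type II secreted PLA2 activity measured with PAPE (1-palmitoyl-2-arachidonoyl-sn-glycero-3-phosphoethanolamine) liposomes as substrate.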

[22] = Oral bioavailability in rat; type: ADME, organism-based; conditions: in vivo
[23] = system: MC9; test: Inhibition of LTB4 production in mouse MC9 cells; type: functional, cell-based
[24] = system: MC9; test: Inhibition of PGF2alpha production in mouse MC9 cells; type: functional, cell-based
[25] = system: MC9; test: Inhibition of PGF2apha production in arachidonic acid-stimulated mouse MC9 cells; type: functional, cell-based
[26] = system: Blood; test: Inhibition of TXB2 production in human whole blood at 0.15 uM; type: functional
In short: (§4)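 Human whole blood stimulated with calcium ionophore A23187 at 30 µM. Several arachidonic acid metabolites (LTB4, PGE2, PGF2α, TXB2) and PAF production were quantified.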

[27] = system: Blood; test: Inhibition of LTB4 production in human whole blood at 0.15 uM; type: functional; in short: as §4
[28] = system: Blood; test: Inhibition of PGE2 production in human whole blood at 0.15 uM; type: functional; in short: as §4
[29] = system: Blood; test: Inhibition of PGF2alpha production in human whole blood at 0.15 uM; type: functional; in short: as §4
[30] = system: Blood; test: Inhibition of PAF production in human whole blood at 0.15 uM; type: functional; in short: as §4
[31] = Plasma concentration in collagen-induced arthritis mouse model at 100 mg/kg, po twice daily after 3 hrs; type: ADME, organism-based; design: dose 100 mg/kg, route oral
[32] = Plasma concentration in adjuvant-induced arthritis Lewis rat model at 50 mg/kg, po after 4 hrs; type: ADME, organism-based; design: dose 50 mg/kg, route oral
[33] = Plasma concentration in adjuvant-induced arthritis Lewis rat model at 5 mg/kg, po after 4 hrs; type: ADME, organism-based; design: dose 5 mg/kg, route oral
[34] = Plasma concentration in adjuvant-induced arthritis Lewis rat model at 50 mg/kg, po after 16 hrs; type: ADME, organism-based; design: dose 50 mg/kg, route oral
[35] = Plasma concentration in adjuvant-induced arthritis Lewis rat model at 25 mg/kg, po after 16 hrs; type: ADME, organism-based; design: dose 25 mg/kg, route oral
[36] = Plasma concentration in adjuvant-induced arthritis Lewis rat model at 5 mg/kg, po after 16 hrs; type: ADME, organism-based; design: dose 5 mg/kg, route oral
[37] = biological target: Prostaglandin G/H synthase 2, cyclooxygenase-2 (Homo sapiens) (UniProt P35354); test: Inhibition of COX2-dependent PGE2 production in IL1B stimulated human A549 cells at 0.040 uM
Sequence of Prostaglandin G/H synthase 2, cyclooxygenase-2 (Homo sapiens) (P35354 whole entry, looked up): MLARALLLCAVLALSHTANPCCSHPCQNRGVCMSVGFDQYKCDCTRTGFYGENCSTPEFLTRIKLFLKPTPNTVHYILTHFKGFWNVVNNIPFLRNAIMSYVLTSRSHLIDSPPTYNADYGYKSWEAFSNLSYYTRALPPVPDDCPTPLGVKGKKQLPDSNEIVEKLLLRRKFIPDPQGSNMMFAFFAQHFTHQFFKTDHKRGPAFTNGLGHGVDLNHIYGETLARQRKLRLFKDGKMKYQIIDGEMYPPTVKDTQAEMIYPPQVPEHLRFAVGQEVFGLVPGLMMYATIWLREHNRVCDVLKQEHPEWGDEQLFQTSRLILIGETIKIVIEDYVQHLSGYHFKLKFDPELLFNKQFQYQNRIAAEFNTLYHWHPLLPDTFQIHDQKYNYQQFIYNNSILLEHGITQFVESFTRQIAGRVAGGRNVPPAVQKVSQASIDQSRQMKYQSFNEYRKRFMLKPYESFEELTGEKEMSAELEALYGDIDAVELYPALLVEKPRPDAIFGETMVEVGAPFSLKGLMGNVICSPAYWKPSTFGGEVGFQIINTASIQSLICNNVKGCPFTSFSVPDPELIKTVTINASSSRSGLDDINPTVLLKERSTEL

[38] = biological target: Prostaglandin G/H synthase 2, cyclooxygenase-2 (Homo sapiens) (UniProt P35354); test: Inhibition of COX2-dependent PGE2 production in IL1B stimulated human A549 cells at 1 uM in presence of arachidonic acid
[39] = system: Ovis aries; test: Inhibition of acute hyperresponsiveness in Ascaris Suum antigen-induced reversible airway bronchoconstriction sheep model assessed as reduction in lung resistance at 10 mg/kg, po bid administered and measured after 16 hrs

IC50 [5]: 150 nM
IC50 [6]: 160 nM
concentration at 1.5 h [7]: 4080 ng/mL
Cp [8]: 531 ng/mL
Compound: O=C(O)c1ccc(OCCc2c(CCNS(=O)(=O)Cc3ccc(Cl)c(Cl)c3)n(C(c3ccccc3)c3ccccc3)c3ccc(Cl)cc23)cc1 [ECOPLADIB]
Ratio [1]: 18 h
inhibition in vivo at 5 mg/kg [2]: < 10%
ED50 [3]: 10 mg/kg
ED50 [4]: 40 mg/kg

concentration at 4 h [16]: 1130 ng/mL
inhibition [17]: > 90%
Activity [18]: inactive
Activity [19]: inactive
IC50 [20]: < 10 nM
Activity [21]: inactive
bioavailability [22]: 6%
IC50 [5]: 40 nM
IC50 [23]: 20 nM
IC50 [24]: 20 nM
IC50 [25]: 900 nM
concentration at 3 h [31]: 7200 ng/mL
Cp [8]: 2315 ng/mL
concentration at 4 h [32]: 3600 ng/mL
concentration at 4 h [33]: 147 ng/mL
concentration at 16 h [34]: 692 ng/mL
concentration at 16 h [35]: 166 ng/mL
concentration at 16 h [36]: 34 ng/mL
inhibition [37]: > 95%
Activity [38]: inactive
Compound: O=C(O)c1ccc(CCCc2c(CCNS(=O)(=O)Cc3ccc(Cl)c(Cl)c3)n(C(c3ccccc3)c3ccccc3)c3ccc(Cl)cc23)cc1 [EFIPLADIB]
Activity [9]: Active
Activity [10]: Active
Activity [11]: Active
Activity [12]: Active
Activity [13]: Active
Activity [14]: 50%
Activity [15]: Active
ED50 [3]: 6 mg/kg
ED50 [4]: 35 mg/kg
inhibition at 0.15 µM [26]: 57%
inhibition at 0.15 µM [27]: 64%
inhibition at 0.15 µM [28]: 78%
inhibition at 0.15 µM [29]: 66%
inhibition at 0.15 µM [30]: 50%
Activity [39]: Active

From ChEMBL document CHEMBL1150415 (J Med Chem, 2008)
